Test results from ChEMBL document CHEMBL1145344, “Brunsvicamides A-C: sponge-related cyanobacterial peptides with Mycobacterium tuberculosis protein tyrosine phosphatase inhibitory activity” (J Med Chem, 2006).

Columns and labels:
[1] = target: Dual specificity protein phosphatase 3 (Homo sapiens, UniProt P51452); assay: Inhibition of VHR
Outline: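 VHR in 25 mM MOPS, 5 mM EDTA, 2 mM DTE, 0.025% NP-40, pre-incubated 10-15 min with inhibitor at 100-3.125 µM (2-fold). Reaction started with 1 mM p-nitrophenyl phosphate. Rate from the A405 slope versus control, in quadruplicate. IC50 was derived by linear extrapolation of velocity against log inhibitor concentration.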

[2] = target: T1, M-phase inducer phosphatase 1 (Homo sapiens, UniProt P30304); assay: Inhibition of CDC25a
T1 sequence (P30304 whole entry): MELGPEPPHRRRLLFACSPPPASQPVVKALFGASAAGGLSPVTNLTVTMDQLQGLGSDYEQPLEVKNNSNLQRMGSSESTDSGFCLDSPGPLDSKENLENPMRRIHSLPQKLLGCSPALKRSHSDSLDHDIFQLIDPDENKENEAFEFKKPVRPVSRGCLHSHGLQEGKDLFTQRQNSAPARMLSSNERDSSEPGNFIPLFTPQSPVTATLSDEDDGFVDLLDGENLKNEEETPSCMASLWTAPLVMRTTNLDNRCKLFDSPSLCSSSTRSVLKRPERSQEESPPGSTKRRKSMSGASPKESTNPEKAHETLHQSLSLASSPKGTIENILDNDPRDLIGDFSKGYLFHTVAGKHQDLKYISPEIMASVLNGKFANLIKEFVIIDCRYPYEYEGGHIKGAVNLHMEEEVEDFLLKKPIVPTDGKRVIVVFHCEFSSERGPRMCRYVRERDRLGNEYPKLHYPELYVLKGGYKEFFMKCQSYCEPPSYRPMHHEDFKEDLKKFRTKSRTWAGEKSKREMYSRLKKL
Outline: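 Recombinant CDC25A, pre-incubated 10-15 min with inhibitor in 50 mM Tris, 50 mM NaCl, 0.1 mM EDTA, 2 mM DTE, 0.025% NP-40. Started with p-nitrophenyl phosphate at 50 mM final. Inhibitor at 100-3.125 µM in 2-fold steps. Rate was taken from the A405 slope versus an uninhibited control, in quadruplicate. IC50 came from linear extrapolation against log concentration.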

[3] = target: T2, Phosphotyrosine-protein phosphatase PTPB (Mycobacterium tuberculosis, UniProt P96830); assay: Inhibition of Mycobacterium tuberculosis ptpb
T2 sequence (P96830 whole entry): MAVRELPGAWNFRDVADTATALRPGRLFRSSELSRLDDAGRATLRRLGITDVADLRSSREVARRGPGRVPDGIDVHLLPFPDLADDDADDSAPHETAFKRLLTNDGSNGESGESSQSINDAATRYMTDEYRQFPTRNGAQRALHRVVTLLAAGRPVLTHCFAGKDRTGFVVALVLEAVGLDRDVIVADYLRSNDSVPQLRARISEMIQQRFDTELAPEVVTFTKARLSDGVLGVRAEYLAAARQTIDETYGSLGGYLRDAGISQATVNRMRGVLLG
Outline: (§1)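 MptpA or MptpB was expressed in E. coli BL21(DE3) with 1 mM IPTG for 4 h at 25 °C, then purified by Ni-NTA and Superdex 75 gel filtration. Enzyme was pre-incubated 10-15 min with inhibitor (100-3.125 µM, 2-fold) in 25 mM HEPES, 50 mM NaCl, 2.5 mM EDTA, 2 mM DTE, 0.025% NP-40. Reaction used 1 mM p-nitrophenyl phosphate, read as A405 slope, quadruplicate, IC50 from log-concentration extrapolation.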

[4] = target: T3, Low molecular weight protein-tyrosine phosphatase A (Mycobacterium tuberculosis, UniProt P9WIA1); assay: Inhibition of Mycobacterium tuberculosis ptpA; outline: as §1
T3 sequence (P9WIA1 whole entry): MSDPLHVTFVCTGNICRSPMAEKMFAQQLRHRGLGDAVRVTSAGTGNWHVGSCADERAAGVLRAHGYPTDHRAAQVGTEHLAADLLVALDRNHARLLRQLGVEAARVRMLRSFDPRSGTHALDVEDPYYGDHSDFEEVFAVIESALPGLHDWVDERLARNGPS

[5] = target: T4, Tyrosine-protein phosphatase non-receptor type 11 (Homo sapiens, UniProt Q06124); assay: Inhibition of SHP2
T4 sequence (Q06124 whole entry): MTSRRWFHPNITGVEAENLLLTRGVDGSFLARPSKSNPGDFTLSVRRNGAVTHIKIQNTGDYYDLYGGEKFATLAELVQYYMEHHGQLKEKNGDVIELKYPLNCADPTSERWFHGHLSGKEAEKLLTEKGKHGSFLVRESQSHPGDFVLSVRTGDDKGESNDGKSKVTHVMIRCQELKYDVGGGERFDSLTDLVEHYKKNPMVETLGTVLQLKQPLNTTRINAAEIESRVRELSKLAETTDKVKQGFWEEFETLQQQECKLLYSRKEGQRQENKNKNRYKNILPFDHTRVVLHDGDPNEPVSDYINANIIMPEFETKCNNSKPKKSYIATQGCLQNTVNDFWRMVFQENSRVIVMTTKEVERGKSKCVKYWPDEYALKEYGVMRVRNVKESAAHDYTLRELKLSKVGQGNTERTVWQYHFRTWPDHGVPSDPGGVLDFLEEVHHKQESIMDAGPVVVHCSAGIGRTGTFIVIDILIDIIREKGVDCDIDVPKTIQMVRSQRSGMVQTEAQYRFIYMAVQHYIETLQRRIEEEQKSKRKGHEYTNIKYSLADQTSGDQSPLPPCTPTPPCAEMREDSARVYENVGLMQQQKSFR
Outline: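 SHP2 pre-incubated 10-15 min with a 2-fold inhibitor series (100-3.125 µM) in buffer with 2 mM DTE and 0.025% NP-40. Reaction used 1 mM p-nitrophenyl phosphate. Enzyme was set to give 1-2 OD405/h. Velocity was taken from the A405 slope, with quadruplicate wells. IC50 came from linear extrapolation against log concentration.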

[6] = target: T5, Tyrosine-protein phosphatase non-receptor type 1 (Homo sapiens, UniProt P18031); assay: Inhibition of PTP1b
T5 sequence (P18031 whole entry): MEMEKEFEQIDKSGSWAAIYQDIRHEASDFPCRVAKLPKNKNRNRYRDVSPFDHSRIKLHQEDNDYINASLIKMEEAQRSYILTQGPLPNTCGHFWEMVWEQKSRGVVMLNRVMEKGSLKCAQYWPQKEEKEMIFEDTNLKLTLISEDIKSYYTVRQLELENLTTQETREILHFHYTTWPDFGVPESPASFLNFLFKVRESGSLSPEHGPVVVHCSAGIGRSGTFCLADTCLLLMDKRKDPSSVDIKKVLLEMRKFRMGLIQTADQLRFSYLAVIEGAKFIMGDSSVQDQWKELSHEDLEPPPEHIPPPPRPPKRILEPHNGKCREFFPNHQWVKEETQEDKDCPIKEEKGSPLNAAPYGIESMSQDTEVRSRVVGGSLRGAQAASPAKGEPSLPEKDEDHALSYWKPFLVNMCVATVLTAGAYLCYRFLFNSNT
Outline: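 PTP1b pre-incubated 10-15 min with inhibitor (2-fold series, 100 down to 3.125 µM) in 25 mM HEPES, 50 mM NaCl, 2.5 mM EDTA, 2 mM DTE, 0.025% NP-40. Reaction started with 1 mM p-nitrophenyl phosphate. Velocity from the A405 slope relative to an inhibitor-free control, quadruplicates. IC50 by linear extrapolation of velocity versus log concentration, with 100 µM as the upper limit.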

Chain of Dual specificity protein phosphatase 3 (P51452 whole entry): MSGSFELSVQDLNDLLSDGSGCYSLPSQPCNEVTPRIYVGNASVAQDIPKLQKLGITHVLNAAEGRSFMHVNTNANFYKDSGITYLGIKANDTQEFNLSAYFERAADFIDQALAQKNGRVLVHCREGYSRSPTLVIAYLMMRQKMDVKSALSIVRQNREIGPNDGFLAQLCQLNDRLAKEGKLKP

Row | SMILES | IC50 [1] [µM] | IC50 [2] [µM] | IC50 [3] [µM] | IC50 [4] [µM] | IC50 [5] [µM] | IC50 [6] [µM]
1 | CC[C@H](C)[C@H](NC(=O)N[C@@H]1CCCCNC(=O)[C@H](Cc2ccccc2)NC(=O)[C@H](Cc2c[nH]c3ccccc23)N(C)C(=O)[C@H](CC(C)C)NC(=O)[C@H]([C@@H](C)CC)NC1=O)C(=O)O | > 100 | > 100 | 7.3 | > 100 |  | 
2 | CC[C@H](C)[C@H](NC(=O)N[C@H]1CCCCNC(=O)[C@H](Cc2ccccc2)NC(=O)[C@H](Cc2c[nH]c3ccccc23)N(C)C(=O)[C@H](CC(C)C)NC(=O)[C@H]([C@@H](C)CC)NC1=O)C(=O)O |  |  |  |  | > 100 | > 100
3 | CC[C@H](C)[C@H](NC(=O)N[C@@H]1CCCCNC(=O)[C@H](Cc2ccccc2)NC(=O)[C@H](Cc2c[nH]c3ccccc23)N(C)C(=O)[C@H](CC(C)C)NC(=O)[C@H](C(C)C)NC1=O)C(=O)O [BRUNSVICAMIDE A] | > 100 | > 100 | 64.2 | > 100 |  | 
4 | CC[C@H](C)[C@H](NC(=O)N[C@H]1CCCCNC(=O)[C@H](Cc2ccccc2)NC(=O)[C@H](Cc2c[nH]c3ccccc23)N(C)C(=O)[C@H](CC(C)C)NC(=O)[C@H](C(C)C)NC1=O)C(=O)O [BRUNSVICAMIDE A] |  |  |  |  | > 100 | > 100
